The list is not random: actives were taken first. Their share in the collection is about 2.1%.
Autophagy HCS = alters autophagy in cells; MEF GFP-LC3 puncta imaging; test concentration mostly 10 µM; calls only at 10 µM (by protocol); actives 0.98% (n = 190,000);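 active = percentage of spot-positive cells more than 3 SD above its plate mean, without a fluorescence outlier flag or 80% toxicity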;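 also: spot-positive cell cutoff set from DMSO-treated cells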
Ins promoter up = MIN6 insulin promoter up-regulation | actives 0.3% (n = 190,000) | z-score at 5 µM | MIN6 insulin promoter-GFP reporter, high-content imaging; active compounds read high;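 active = z-score above 3 at 5 µM with at least 500 cells counted in the well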
Arbovirus anti = arbovirus infection inhibition; arbovirus infection cell-based antiviral screen; inhibition, % at 10 µM; actives 0.37% (n = 200,000); in the data active = inhibition above about 30%
RBBP9 inhibitor = blocks human serine hydrolase RBBP9; O75884; recombinant RBBP9, FP-Rh probe fluorescence polarization; inhibition, % at 7.94 µM; actives 0.2% (n = 220,000); AID 1515;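 active = inhibition above the campaign mean of all tested compounds plus 3 SD, cut at about 14% in these data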;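 also: plate controls were DMSO wells with RBBP9 for no effect and wells lacking RBBP9 protein for full effect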
Target sequence (O75884 whole entry, looked up): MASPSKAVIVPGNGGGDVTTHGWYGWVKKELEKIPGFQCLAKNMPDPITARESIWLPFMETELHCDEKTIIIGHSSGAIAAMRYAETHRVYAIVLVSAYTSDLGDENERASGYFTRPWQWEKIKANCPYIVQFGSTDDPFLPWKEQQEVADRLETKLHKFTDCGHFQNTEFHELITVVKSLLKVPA
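Test system: recombinant human RBBP9; Timing: 30 min then 45 min, 25 °C; Detection: fluorescence polarization; Control set: RBBP9 with DMSO as uninhibited control, no-protein wells as full inhibition; Compound dosing: one concentration, 7.94 µM nominal, 0.794% DMSO; Probe or stimulus: FP-Rh activity-based probe, 375 nM before mixing.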
INS promoter inh = TRM-6 insulin promoter activity inhibition. TRM-6 cells (human fetal islet line), insulin promoter-eGFP reporter, imaging; reporter expression induced with tamoxifen. inhibition, % at 2 µM. actives 0.9% (n = 130,000). AID 1273;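 active = inhibition above the mean plus 3 SD, with well images judged a real hit on visual review, cut at about 60% in these data, passing the limit was not always enough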
PKD1 kinase inh = blocks activity of human protein kinase D1; inhibition, % (test concentration not listed); AID 797; Q15139; PKD1 kinase fluorescence polarization assay; actives 0.056% (n = 200,000); in the data active = inhibition above about 50%
RBBP9 inh conf = confirmation of human RBBP9 inhibitors | inhibition, % at 7.94 µM | recombinant RBBP9, FP-Rh probe fluorescence polarization | actives 36% (n = 410) | shares compounds with RBBP9 inhibitor;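 active = inhibition above the hit cutoff derived for the primary screen, cut at about 15% in these data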;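 also: 0% = RBBP9 with DMSO and 100% = wells lacking RBBP9 protein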
Numbers without * were called inactive; i = inactive; ? = inconclusive; · = no result shown.

SMILES	Autophagy HCS	Ins promoter up	Arbovirus anti	RBBP9 inhibitor	INS promoter inh	PKD1 kinase inh	RBBP9 inh conf
c1ccn2cc(CSc3nnc4ccccn34)nc2c1	i	0.24	0.4	-11.1	·	-1.0	·
O=C(C1COc2ccccc2O1)N1CCCC1 (stereo not given)	i	0.9	1.2	15.4*	17.9	-2.0	7.4
Cc1cc(=O)n2[nH]c(=O)c(N=Nc3ccccc3)c2[nH]1	i	·	2.8	15.5*	-39.3	6.5	37.6*
CC(C)CNC(=O)/C=C/c1cccs1	i	0.1	-1.7	2.1	·	-9.1	·
Cc1ccc(S(=O)(=O)Nc2ccnc3ccccc23)cc1	i	·	9.5	0.0	13.3	6.8	·
CCOC(=O)N1CCN(c2ncnc3c2[nH]c2ccc(F)cc23)CC1	i	?	10.0	-2.4	13.9	4.1	·
CC(C)CC(=O)N1CCN(Cc2cccc(F)c2)CC1	i	0.05	14.7	-5.2	-26.9	-3.1	·
Cc1ccc(NCCCCO)cc1C	i	-0.47	0.5	17.4*	33.3	6.5	6.7
Cc1ccc(OCCn2cc(/C(N)=N/O)c3ccccc32)cc1C	i	-0.71	-24.4	-8.1	·	19.0	·
Cc1ccsc1C=Nc1ccc(O)cc1	i	0.14	-10.7	14.8*	·	-2.0	12.7
CCCN(CC#CC(O)(c1ccccc1)c1cccnc1)CCC (stereo not given)	i	-0.7	4.5	22.3*	·	1.1	9.3
CCC(C)(C)NC(=O)/C=C/c1cccs1	i	-0.11	3.2	17.8*	·	0.6	5.6
CC(C)CC(=O)O/N=C1\C(=O)N(Cc2ccc(Cl)cc2)c2ccc([N+](=O)[O-])cc21	i	0.37	11.3	23.6*	·	5.1	45.5*
CC(C)C(=O)N(c1cc2sc(=O)oc2c2ccccc12)S(=O)(=O)c1cccs1	i	·	-27.6	32.0*	-21.9	3.1	11.4
CCCc1nnc(NC(=O)CN2CCN(C)CC2)s1	i	0.24	4.6	16.7*	21.4	-0.5	4.5
O=[N+]([O-])c1ccccc1C1Nc2cccc3cccc(c23)N1	i	-0.01	0.1	32.1*	35.5	-21.4	27.1*
CN1c2ccsc2/C(=N/NC(=O)c2c(F)cccc2F)CS1(=O)=O	i	·	-6.3	-16.3	-10.0	5.1	·
CC(=O)Nc1cccc(/C(C)=N/NC(=O)c2ccc(NS(=O)(=O)c3cccs3)cc2)c1	·	-0.13	·	19.2*	·	·	7.1
COc1ccc(OC)c(CCNC(=O)Cn2cccc2C(=O)c2ccccc2C)c1	i	-0.92	0.7	15.2*	-21.4	2.9	-0.5
CCOC(=O)c1nn(-c2ccc(C)c(C)c2)c(=O)c2c(N)scc12	i	0.2	-9.2	18.4*	5.1	-8.8	38.1*
Cc1ccc(S(=O)(=O)Nc2ccc3oc(=O)sc3c2)c(C)c1	i	0.11	-26.1	19.7*	25.8	-11.3	15.6*
O=c1oc2c(-c3ccc([N+](=O)[O-])cc3)cc(O)cc2s1	·	-1.6	·	43.2*	·	·	8.5
Cc1cccc(N/C=C(\[N+](=O)[O-])S(=O)(=O)c2ccccc2)c1C	i	1.22	3.8	-4.9	·	0.2	·
Cc1cc(C)cc(N(C(=O)c2csnn2)C(C(=O)NC(C)(C)C)c2cccs2)c1 (stereo not given)	i	-0.9	-4.4	15.4*	-3.3	-2.1	5.9
O=[N+]([O-])c1ccc(Cl)c(C2Nc3cccc4cccc(c34)N2)c1	i	-0.4	-3.6	35.3*	·	3.1	36.6*
Cc1cc(NC(=O)c2noc3c2CCCCC3)no1	i	-0.33	6.2	1.6	·	-5.5	·
COc1cccc(C(=O)Nc2nc(-c3ccccc3)c(-c3ccccc3)o2)c1	i	·	-18.1	-7.2	14.3	8.7	·
COC(=O)COc1cccc2c(=O)n(CC(=O)NCCc3ccccc3)ccc12	i	0.11	1.2	18.3*	25.0	-6.3	11.9

Compound activity deposited in PubChem by several laboratories.
